Assay results from ChEMBL document CHEMBL1129298, “Nonpeptide angiotensin II receptor antagonists: synthesis, biological activities, and structure-activity relationships of imidazole-5-carboxylic acids bearing alkyl, alkenyl, and hydroxyalkyl substituents at the 4-position and their related compounds” (J Med Chem, 1996).

Key:
[1] = molecular target: T1, Type-1 angiotensin II receptor (Bos taurus, UniProt P25104); assay: In vitro for inhibition of [125I]-angiotensin II (0.1 nM) binding to angiotensin II receptor type 1 in membrane fractions of bovine adrenal cortex; format: tissue-based
T1 sequence (P25104 whole entry): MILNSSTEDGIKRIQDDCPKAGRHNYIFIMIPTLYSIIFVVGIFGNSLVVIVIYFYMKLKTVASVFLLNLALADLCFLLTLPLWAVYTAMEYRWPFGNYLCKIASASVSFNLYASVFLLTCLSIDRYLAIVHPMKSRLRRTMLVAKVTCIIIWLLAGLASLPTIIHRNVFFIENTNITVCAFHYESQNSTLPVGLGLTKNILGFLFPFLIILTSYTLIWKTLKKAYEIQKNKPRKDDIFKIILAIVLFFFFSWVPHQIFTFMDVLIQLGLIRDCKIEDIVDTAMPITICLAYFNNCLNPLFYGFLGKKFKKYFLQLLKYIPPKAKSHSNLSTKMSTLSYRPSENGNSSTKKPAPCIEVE

[2] = molecular target: Angiotensin II receptor (Rattus norvegicus) (UniProt P29089+P25095+P35351); assay: In vivo inhibitory activity against angiotensin II induced pressor response in anesthetized normotensive rats; format: functional, organism-based
Method in brief: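 Male Wistar-Imamichi rats (300–400 g) under inactin (100 mg/kg ip), with femoral arterial and venous cannulae. AII 50 ng/kg iv every 10 min until responses were constant. Compound in DMSO was then given iv and AII re-injected 2 min later.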

[3] = system: Rattus norvegicus; assay: Inhibitory activity against AII-Induced Pressor response at 1 mg/kg at 1 hr; format: functional
Method in brief: (§1)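 Male Wistar-Imamichi rats (300–400 g) cannulated under pentobarbital (50 mg/kg ip), fasted 24 h, tested conscious the next day. AII 50 ng/kg iv was repeated until constant, then compound in 50% aqueous DMF given orally. AII was repeated over 8 h, and mean blood pressure response inhibition (%) was recorded at 1, 3, 6 h. n = 3–5.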

[4] = system: Rattus norvegicus; assay: Inhibitory activity against AII-Induced Pressor response at 1 mg/kg at 3 hour; format: functional; settings: Rattus norvegicus, 3 h; method in brief: as §1
[5] = system: Rattus norvegicus; assay: Inhibitory activity against AII-Induced Pressor response at 1 mg/kg at 6 hour; format: functional; settings: Rattus norvegicus, 6 h, dose 1 mg/kg; method in brief: as §1
[6] = system: Rattus norvegicus; assay: Inhibitory activity against AII-Induced Pressor response at 10 mg/Kg at 3 hour; format: functional; method in brief: as §1
[7] = system: Rattus norvegicus; assay: Inhibitory activity against AII-Induced Pressor response at 10 mg/Kg at 6 hour; format: functional; method in brief: as §1
[8] = system: Rattus norvegicus; assay: Inhibitory activity against AII-Induced Pressor response at 3 mg/Kg at 1 hr; format: functional; method in brief: as §1
[9] = system: Rattus norvegicus; assay: Inhibitory activity against AII-Induced Pressor response at 3 mg/Kg at 3 hour; format: functional; method in brief: as §1
[10] = system: Rattus norvegicus; assay: Inhibitory activity against AII-Induced Pressor response at 3 mg/Kg at 6 hour; format: functional; method in brief: as §1
[11] = system: Rattus norvegicus; assay: Inhibitory activity against AII-Induced Pressor response at 1 mg/Kg at 1 hr; format: functional; method in brief: as §1
[12] = system: Rattus norvegicus; assay: Inhibitory activity against AII-Induced Pressor response at 1 mg/Kg at 3 hour; format: functional; method in brief: as §1
[13] = system: Rattus norvegicus; assay: Inhibitory activity against AII-Induced Pressor response at 1 mg/Kg at 6 hour; format: functional; method in brief: as §1
[14] = system: Rattus norvegicus; assay: Inhibitory activity against AII-Induced Pressor response at 10 mg/Kg at 1 hr; format: functional; method in brief: as §1

Compound	IC50 [1] [nM]	ID50 [2] [mg/kg]	also measured
CCCCc1nc(C(C)(C)O)c(C(=O)O)n1Cc1ccc(-c2ccccc2C(=O)O)cc1	30	0.066	
CCCc1nc(C(C)(C)O)c(C(=O)OC2OC(=O)c3ccccc32)n1Cc1ccc(-c2ccccc2C(=O)O)cc1 (centres undefined)			inhibition in vivo at 1 mg/kg [3]: 73%; inhibition in vivo at 1 mg/kg [4]: 77%; inhibition in vivo at 1 mg/kg [5]: 74%
CCCc1nc(C(C)(O)CC)c(C(=O)O)n1Cc1ccc(-c2ccccc2C(=O)O)cc1 (centres undefined)	51	0.074	
CCCCc1nc(Cl)c(CO)n1Cc1ccc(-c2ccccc2C(=O)O)cc1		2.3	
CCCc1nc(C(C)C)c(C(=O)O)n1Cc1ccc(-c2ccccc2-c2nn[nH]n2)cc1		0.014	
CCCCc1nc(Cl)c(C(=O)O)n1Cc1ccc(-c2ccccc2-c2nn[nH]n2)cc1 [CARBOXYLIC ACID METABOLITE]		0.1	inhibition in vivo at 10 mg/kg [6]: 93%; inhibition in vivo at 10 mg/kg [7]: 89%; inhibition in vivo at 3 mg/kg [8]: 81%; inhibition in vivo at 3 mg/kg [9]: 81%; inhibition in vivo at 3 mg/kg [10]: 81%; inhibition in vivo at 1 mg/kg [11]: 74%; inhibition in vivo at 1 mg/kg [12]: 72%; inhibition in vivo at 1 mg/kg [13]: 70%; inhibition in vivo at 10 mg/kg [14]: 89%
CCCc1nc(C(C)(C)O)c(C(=O)O)n1Cc1ccc(-c2ccccc2C(=O)OCOC(=O)C(C)(C)C)cc1			inhibition in vivo at 1 mg/kg [3]: 20%; inhibition in vivo at 1 mg/kg [4]: 35%; inhibition in vivo at 1 mg/kg [5]: 40%
CCCc1nc(CC)c(C(=O)O)n1Cc1ccc(-c2ccccc2-c2nnn[nH]2)cc1	12		
CCCCc1nc(C(C)(C)O)c(C(=O)O)n1Cc1ccc(-c2ccccc2-c2nn[nH]n2)cc1		0.017	
CCCc1nc(C(C)C)c(C(=O)O)n1Cc1ccc(-c2ccccc2-c2nnn[nH]2)cc1	46		
CCCc1nc(C(C)(C)O)c(C(=O)OCC)n1Cc1ccc(-c2ccccc2-c2nn[nH]n2)cc1		0.32	inhibition in vivo at 1 mg/kg [11]: 70%; inhibition in vivo at 1 mg/kg [12]: 72%; inhibition in vivo at 1 mg/kg [13]: 76%
CCc1nc(C(C)(C)O)c(C(=O)O)n1Cc1ccc(-c2ccccc2C(=O)O)cc1	37	0.3	
CCCc1nc(CO)c(C(=O)OCC)n1Cc1ccc(-c2ccccc2C(=O)O)cc1		1.5	
CCCc1nc(C(C)(C)O)c(C(=O)OCOC(=O)OC(C)C)n1Cc1ccc(-c2ccccc2C(=O)O)cc1			inhibition in vivo at 1 mg/kg [3]: 71%; inhibition in vivo at 1 mg/kg [4]: 71%; inhibition in vivo at 1 mg/kg [5]: 71%
CCCc1nc(C(=O)O)c(C(=O)O)n1Cc1ccc(-c2ccccc2C(=O)O)cc1		0.67	
CCCc1ncc(C(=O)O)n1Cc1ccc(-c2ccccc2C(=O)O)cc1	60	0.22	
CCCc1ncc(C(=O)O)n1Cc1ccc(-c2ccccc2-c2nn[nH]n2)cc1	9.1	0.018	
C=C(C)c1nc(CCC)n(Cc2ccc(-c3ccccc3C(=O)O)cc2)c1C(=O)O	270	0.37	
CCCc1nc(C)c(C(=O)O)n1Cc1ccc(-c2ccccc2-c2nn[nH]n2)cc1	11	0.028	
CCCc1nc(CO)c(C(=O)O)n1Cc1ccc(-c2ccccc2-c2nnn[nH]2)cc1	6.9		
CCCc1nc(C(C)(C)O)c(C(=O)OCC)n1Cc1ccc(-c2ccccc2C(=O)O)cc1	600	1.2	inhibition in vivo at 10 mg/kg [6]: 70%; inhibition in vivo at 10 mg/kg [7]: 75%; inhibition in vivo at 3 mg/kg [8]: 26%; inhibition in vivo at 3 mg/kg [9]: 28%; inhibition in vivo at 3 mg/kg [10]: 25%; inhibition in vivo at 10 mg/kg [14]: 40%
CCCCc1nc(C(C)(C)O)c(C(=O)O)n1Cc1ccc(-c2ccccc2-c2nnn[nH]2)cc1	9.5		
CCCc1nc(C)c(C(=O)O)n1Cc1ccc(-c2ccccc2C(=O)O)cc1	110	0.096	

Compound	IC50 [1] [nM]	ID50 [2] [mg/kg]	also measured
CCCc1nc(CO)c(CO)n1Cc1ccc(-c2ccccc2C(=O)O)cc1		2.1	
CCCc1nc(C(=O)O)cn1Cc1ccc(-c2ccccc2C(=O)O)cc1	45000	8.2	
CCCc1nc(C(C)(C)O)c(C(=O)OCc2oc(=O)oc2C)n1Cc1ccc(-c2ccccc2C(=O)O)cc1			inhibition in vivo at 1 mg/kg [3]: 72%; inhibition in vivo at 1 mg/kg [4]: 70%; inhibition in vivo at 1 mg/kg [5]: 70%
CCCCc1nc(Cl)c(CO)n1Cc1ccc(-c2ccccc2-c2nnn[nH]2)cc1 [LOSARTAN]		0.3	inhibition in vivo at 10 mg/kg [6]: 77%; inhibition in vivo at 10 mg/kg [7]: 85%; inhibition in vivo at 3 mg/kg [8]: 38%; inhibition in vivo at 3 mg/kg [9]: 35%; inhibition in vivo at 3 mg/kg [10]: 65%; inhibition in vivo at 1 mg/kg [11]: 12%; inhibition in vivo at 1 mg/kg [12]: 12%; inhibition in vivo at 1 mg/kg [13]: 32%; inhibition in vivo at 10 mg/kg [14]: 69%
CCCc1nc(C(=O)O)c(C(=O)O)n1Cc1ccc(-c2ccccc2-c2nn[nH]n2)cc1		0.031	
CCCc1nc(C(C)O)c(C(=O)O)n1Cc1ccc(-c2ccccc2C(=O)O)cc1 (centres undefined)	28	0.062	
CCCc1nc(CC)c(C(=O)O)n1Cc1ccc(-c2ccccc2C(=O)O)cc1	100	0.27	
CCCc1nc(C(C)(C)O)c(C(=O)O)n1Cc1ccc(-c2ccccc2C(=O)O)cc1	28	0.056	inhibition in vivo at 10 mg/kg [6]: 70%; inhibition in vivo at 10 mg/kg [7]: 56%; inhibition in vivo at 1 mg/kg [3]: 50%; inhibition in vivo at 1 mg/kg [4]: 42%; inhibition in vivo at 1 mg/kg [5]: 12%; inhibition in vivo at 3 mg/kg [8]: 78%; inhibition in vivo at 3 mg/kg [9]: 67%; inhibition in vivo at 3 mg/kg [10]: 48%; inhibition in vivo at 10 mg/kg [14]: 88%
CCCc1nc(CC)c(C(=O)O)n1Cc1ccc(-c2ccccc2-c2nn[nH]n2)cc1		0.019	
CCCc1nc(C(=O)O)cn1Cc1ccc(-c2ccccc2-c2nn[nH]n2)cc1		2.4	
CCCc1nc(C(C)O)c(C(=O)O)n1Cc1ccc(-c2ccccc2-c2nnn[nH]2)cc1 (centres undefined)	4.9		
C=C(C)c1nc(CCC)n(Cc2ccc(-c3ccccc3-c3nnn[nH]3)cc2)c1C(=O)O	50		
CCCc1nc(C(O)(CC)CC)c(C(=O)O)n1Cc1ccc(-c2ccccc2C(=O)O)cc1	110	0.11	
C=C(C)c1nc(CCC)n(Cc2ccc(-c3ccccc3-c3nn[nH]n3)cc2)c1C(=O)O		0.012	
CCCc1nc(C(=O)O)c(CO)n1Cc1ccc(-c2ccccc2C(=O)O)cc1		8.8	
CCCc1nc(CO)c(C(=O)O)n1Cc1ccc(-c2ccccc2C(=O)O)cc1		0.069	
CCc1nc(C(C)(C)O)c(C(=O)O)n1Cc1ccc(-c2ccccc2-c2nn[nH]n2)cc1		0.019	
CCc1nc(C(C)(C)O)c(C(=O)O)n1Cc1ccc(-c2ccccc2-c2nnn[nH]2)cc1	5.3		
CCCc1nc(C(C)(C)O)c(C(=O)OCC)n1Cc1ccc(-c2ccccc2-c2nnn[nH]2)cc1	200		
CCCc1nc(C(=O)O)c(CO)n1Cc1ccc(-c2ccccc2-c2nn[nH]n2)cc1	4600	1.7	
CCCCc1nc(Cl)c(C(=O)O)n1Cc1ccc(-c2ccccc2C(=O)O)cc1		0.21	
CCCc1nc(C(C)C)c(C(=O)O)n1Cc1ccc(-c2ccccc2C(=O)O)cc1		0.14	
